Results published in ChEMBL document CHEMBL1135898, “Synthesis and antimycobacterial activity of 6-arylpurines: the requirements for the N-9 substituent in active antimycobacterial purines” (J Med Chem, 2002).
Values after ≈ are worked out from the molar mass of the structure shown.

Legend:
[1] = tested on: Mycobacterium tuberculosis; assay: Minimum Inhibitory Concentration against drug-resistant strain of Mycobacterium tuberculosis Erdman; type: functional
Outline: (§1)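 MICs by microplate alamar blue assay against M. tuberculosis strains resistant to isoniazid (ATCC 35822), rifampin (ATCC 35838), ethambutol, kanamycin or ciprofloxacin, drug-sensitive strain Erdman, and M. avium (ATCC 25291). MIC = minimum concentration giving 90% growth inhibition.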

Mycobacterium avium = assay: Minimum Inhibitory Concentration against drug-resistant strain of Mycobacterium tuberculosis avium; type: functional; outline: as §1

## Clc1nc(-c2ccco2)c2ncn(Cc3ccccc3)c2n1
[1]
  MIC: 12.5 µg/mL (≈ 40.2 µM)
Mycobacterium avium
  MIC: 25 µg/mL (≈ 80.5 µM)
